Legend:
Type in all cases: functional
Parameters in all cases: scale not given: the % may be the effect or the level left
[1] = system: U-251; experiment: Growth inhibition of human U251 cells assessed tumor cell growth at 10^-5 M
Summary of the method: (§1)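 Single-dose screen at 10^-5 M across the 60 human tumor cell line panel, run to NCI standards. The value is the percent growth of each cell line in the presence of compound. Compounds active at this dose moved on to five-concentration testing (10^-4 to 10^-8 M).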

[2] = system: NCI/ADR-RES; experiment: Growth inhibition of human NCI/ADR-RES cells assessed tumor cell growth at 10^-5 M
Summary of the method: (§2)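 NCI 60-human-tumor-cell-line panel screen. Each compound was tested at a single concentration of 10^-5 M, and percent growth of tumor cells was recorded for each cell line. Growth inhibition was expressed from these percent-growth values.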

[3] = system: MOLT-4; experiment: Growth inhibition of human MOLT4 cells assessed tumor cell growth at 10^-5 M; summary of the method: as §2
[4] = system: MDA-MB-468; experiment: Growth inhibition of human MDA-MB-468 cells assessed tumor cell growth at 10^-5 M; summary of the method: as §2
[5] = system: HT-29; experiment: Growth inhibition of human HT-29 cells assessed tumor cell growth at 10^-5 M; summary of the method: as §2
[6] = system: M14; experiment: Growth inhibition of human M14 cells assessed tumor cell growth at 10^-5 M; summary of the method: as §2
[7] = system: A549; experiment: Growth inhibition of human A549 cells assessed tumor cell growth at 10^-5 M; summary of the method: as §2
[8] = system: SR; experiment: Growth inhibition of human SR cells assessed tumor cell growth at 10^-5 M; summary of the method: as §1
[9] = system: K562; experiment: Growth inhibition of human K562 cells assessed tumor cell growth at 10^-5 M; summary of the method: as §2
[10] = system: OVCAR-5; experiment: Growth inhibition of human OVCAR5 cells assessed tumor cell growth at 10^-5 M; summary of the method: as §2
[11] = system: NCI-H226; experiment: Growth inhibition of human NCI-H226 cells assessed tumor cell growth at 10^-5 M; summary of the method: as §2
[12] = system: EKVX; experiment: Growth inhibition of human EKVX cells assessed tumor cell growth at 10^-5 M; summary of the method: as §2
[13] = system: OVCAR-3; experiment: Growth inhibition of human OVCAR3 cells assessed tumor cell growth at 10^-5 M; summary of the method: as §2
[14] = system: A498; experiment: Growth inhibition of human A498 cells assessed tumor cell growth at 10^-5 M; summary of the method: as §2
[15] = system: SK-MEL-2; experiment: Growth inhibition of human SK-MEL-2 cells assessed tumor cell growth at 10^-5 M; summary of the method: as §2
[16] = system: PC-3; experiment: Growth inhibition of human PC3 cells assessed tumor cell growth at 10^-5 M; summary of the method: as §2
[17] = system: RXF 393; experiment: Growth inhibition of human RXF393 cells assessed tumor cell growth at 10^-5 M; summary of the method: as §2
[18] = system: IGROV-1; experiment: Growth inhibition of human IGROV1 cells assessed tumor cell growth at 10^-5 M; summary of the method: as §2
[19] = system: DU-145; experiment: Growth inhibition of human DU145 cells assessed tumor cell growth at 10^-5 M; summary of the method: as §2
[20] = system: 786-0; experiment: Growth inhibition of human 786-0 cells assessed tumor cell growth at 10^-5 M; summary of the method: as §2
[21] = system: MDA-MB-435; experiment: Growth inhibition of human MDA-MB-435 cells assessed tumor cell growth at 10^-5 M; summary of the method: as §2
[22] = system: NCI-H23; experiment: Growth inhibition of human NCI-H23 cells assessed tumor cell growth at 10^-5 M; summary of the method: as §2
[23] = system: HOP-62; experiment: Growth inhibition of human HOP62 cells assessed tumor cell growth at 10^-5 M; summary of the method: as §2
[24] = system: CAKI-1; experiment: Growth inhibition of human Caki1 cells assessed tumor cell growth at 10^-5 M; summary of the method: as §2
[25] = system: LOX IMVI; experiment: Growth inhibition of human LOXIMVI cells assessed tumor cell growth at 10^-5 M; summary of the method: as §2
[26] = system: ACHN; experiment: Growth inhibition of human ACHN cells assessed tumor cell growth at 10^-5 M; summary of the method: as §2
[27] = system: UO-31; experiment: Growth inhibition of human UO31 cells assessed tumor cell growth at 10^-5 M; summary of the method: as §1
[28] = system: UACC-62; experiment: Growth inhibition of human UACC62 cells assessed tumor cell growth at 10^-5 M; summary of the method: as §1
[29] = system: OVCAR-4; experiment: Growth inhibition of human OVCAR4 cells assessed tumor cell growth at 10^-5 M; summary of the method: as §2
[30] = system: CCRF-CEM; experiment: Growth inhibition of human CCRF-CEM cells assessed tumor cell growth at 10^-5 M; summary of the method: as §2
[31] = system: HCT-116; experiment: Growth inhibition of human HCT116 cells assessed tumor cell growth at 10^-5 M; summary of the method: as §2
[32] = system: Malme-3M; experiment: Growth inhibition of human MALME-3M cells assessed tumor cell growth at 10^-5 M; summary of the method: as §2
[33] = system: OVCAR-8; experiment: Growth inhibition of human OVCAR8 cells assessed tumor cell growth at 10^-5 M; summary of the method: as §2
[34] = system: BT-549; experiment: Growth inhibition of human BT549 cells assessed tumor cell growth at 10^-5 M; summary of the method: as §2
[35] = system: SW-620; experiment: Growth inhibition of human SW620 cells assessed tumor cell growth at 10^-5 M; summary of the method: as §1
[36] = system: NCI-H322M; experiment: Growth inhibition of human NCI-H322M cells assessed tumor cell growth at 10^-5 M; summary of the method: as §2
[37] = system: HCC 2998; experiment: Growth inhibition of human HCC2998 cells assessed tumor cell growth at 10^-5 M; summary of the method: as §2
[38] = system: HCT-15; experiment: Growth inhibition of human HCT15 cells assessed tumor cell growth at 10^-5 M; summary of the method: as §2
[39] = Growth inhibition of human Hs 578T cells assessed tumor cell growth at 10^-5 M; summary of the method: as §2
[40] = system: UACC-257; experiment: Growth inhibition of human UACC257 cells assessed tumor cell growth at 10^-5 M; summary of the method: as §1
[41] = Growth inhibition of human […] cells assessed tumor cell growth at 10^-5 M; summary of the method: as §2
[42] = system: SF-268; experiment: Growth inhibition of human SF268 cells assessed tumor cell growth at 10^-5 M; summary of the method: as §2
[43] = system: HOP-92; experiment: Growth inhibition of human HOP92 cells assessed tumor cell growth at 10^-5 M; summary of the method: as §2
[44] = system: MDA-MB-231; experiment: Growth inhibition of human MDA-MB-231 cells assessed tumor cell growth at 10^-5 M; summary of the method: as §2
[45] = system: SNB-75; experiment: Growth inhibition of human SNB75 cells assessed tumor cell growth at 10^-5 M; summary of the method: as §1
[46] = system: KM12; experiment: Growth inhibition of human KM12 cells assessed tumor cell growth at 10^-5 M; summary of the method: as §2
[47] = system: HL-60(TB); experiment: Growth inhibition of human HL-60(TB) cells assessed tumor cell growth at 10^-5 M
Summary of the method: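 HL-60(TB), part of the 60-line panel, tested at a single concentration of 10^-5 M. The read-out is percent tumor cell growth relative to untreated growth.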

[48] = system: SK-MEL-28; experiment: Growth inhibition of human SK-MEL-28 cells assessed tumor cell growth at 10^-5 M; summary of the method: as §2
[49] = system: SN12C; experiment: Growth inhibition of human SN12C cells assessed tumor cell growth at 10^-5 M; summary of the method: as §2
[50] = system: MCF7; experiment: Growth inhibition of human MCF7 cells assessed tumor cell growth at 10^-5 M; summary of the method: as §2
[51] = system: NCI-H522; experiment: Growth inhibition of human NCI-H522 cells assessed tumor cell growth at 10^-5 M; summary of the method: as §2
[52] = system: COLO 205; experiment: Growth inhibition of human COLO205 cells assessed tumor cell growth at 10^-5 M; summary of the method: as §2
[53] = system: SNB-19; experiment: Growth inhibition of human SNB19 cells assessed tumor cell growth at 10^-5 M; summary of the method: as §1
[54] = system: NCI-H460; experiment: Growth inhibition of human NCI-H460 cells assessed tumor cell growth at 10^-5 M; summary of the method: as §2
[55] = system: SK-OV-3; experiment: Growth inhibition of human SKOV3 cells assessed tumor cell growth at 10^-5 M; summary of the method: as §2
[56] = system: SK-MEL-5; experiment: Growth inhibition of human SK-MEL-5 cells assessed tumor cell growth at 10^-5 M; summary of the method: as §2
[57] = system: T47D; experiment: Growth inhibition of human T47D cells assessed tumor cell growth at 10^-5 M; summary of the method: as §1
[58] = system: SF-295; experiment: Growth inhibition of human SF295 cells assessed tumor cell growth at 10^-5 M; summary of the method: as §2
[59] = system: SF-539; experiment: Growth inhibition of human SF539 cells assessed tumor cell growth at 10^-5 M; summary of the method: as §2
[60] = system: TK-10; experiment: Growth inhibition of human TK10 cells assessed tumor cell growth at 10^-5 M; summary of the method: as §1

CN1C(=O)C(=Cc2coc3ccccc3c2=O)C(=O)N(C)C1=O
Activity [1]: 93.36% | Activity [2]: 85.24% | Activity [3]: 81.25% | Activity [4]: 104.25% | Activity [5]: 112.32% | Activity [6]: 90.53% | Activity [7]: 104.96% | Activity [8]: 72.89% | Activity [9]: 105.28% | Activity [10]: 92.09% | Activity [11]: 87.83% | Activity [12]: 98.76% | Activity [13]: 103.79% | Activity [14]: 120.85% | Activity [15]: 95.42% | Activity [16]: 94.7% | Activity [17]: 91.99% | Activity [18]: 95.15% | Activity [19]: 106.58% | Activity [20]: 95.26% | Activity [21]: 104.58% | Activity [22]: 84.27% | Activity [23]: 84.39% | Activity [24]: 105.77% | Activity [25]: 89.46% | Activity [26]: 93.31% | Activity [27]: 67.73% | Activity [28]: 87.77% | Activity [29]: 97.92% | Activity [30]: 97.29% | Activity [31]: 85.46% | Activity [32]: 137.21% | Activity [33]: 86.75% | Activity [34]: 87.93% | Activity [35]: 102.73% | Activity [36]: 115.86% | Activity [37]: 99.12% | Activity [38]: 82.74% | Activity [39]: 96.44% | Activity [40]: 94.47% | Activity [41]: 62.63% | Activity [42]: 98.13% | Activity [43]: 87.53% | Activity [44]: 96.45% | Activity [45]: 85.44% | Activity [46]: 109.04% | Activity [47]: 92.68% | Activity [48]: 108.31% | Activity [49]: 88.79%

O=C1/C(=C\c2cn(C(=O)c3ccc(Cl)cc3)c3ccccc23)c2ccccc2N1C(=O)c1ccc(Cl)cc1
Activity [1]: 74.1% | Activity [2]: 83.4% | Activity [3]: 61.5% | Activity [4]: 51.7% | Activity [5]: 70.4% | Activity [6]: 79.1% | Activity [7]: 63.2% | Activity [50]: 71.1% | Activity [51]: 6% | Activity [8]: 56.1% | Activity [9]: 83.8% | Activity [10]: 114.7% | Activity [11]: 89.4% | Activity [12]: 70.7% | Activity [13]: 84.2% | Activity [14]: 81% | Activity [15]: 49.8% | Activity [16]: 65.7% | Activity [17]: 83.2% | Activity [18]: 80% | Activity [19]: 85% | Activity [20]: 93.7% | Activity [21]: 97.5% | Activity [22]: 83.1% | Activity [23]: 61.3% | Activity [52]: 104.7% | Activity [24]: 73.8% | Activity [25]: 67.7% | Activity [26]: 63.2% | Activity [27]: 64.4% | Activity [53]: 98.2% | Activity [28]: 88.9% | Activity [29]: 71.9% | Activity [31]: 65.1% | Activity [32]: 126% | Activity [33]: 78.6% | Activity [54]: 86% | Activity [35]: 93.1% | Activity [36]: 98.5% | Activity [55]: 77% | Activity [38]: 65.8% | Activity [56]: 74.8% | Activity [39]: 80.5% | Activity [57]: 61.7% | Activity [58]: 101.9% | Activity [59]: 67.3% | Activity [41]: 57.4% | Activity [42]: 77.5% | Activity [44]: 81.2% | Activity [45]: 54.4% | Activity [46]: 24.2% | Activity [47]: 54.1% | Activity [48]: 103% | Activity [49]: 80.7% | Activity [60]: 55.3%

Reference: ChEMBL document CHEMBL1811814, “Synthesis and evaluation of indole, pyrazole, chromone and pyrimidine based conjugates for tumor growth inhibitory activities--development of highly efficacious cytotoxic agents” (Eur J Med Chem, 2010)
